Data published in ChEMBL document CHEMBL3091445, “The 3,7-diazabicyclo[3.3.1]nonane scaffold for subtype selective nicotinic acetylcholine receptor ligands. Part 2: carboxamide derivatives with different spacer motifs” (Bioorg Med Chem, 2013).
Activity calls are given as the source filed them. No cut-off for these calls is given here.

Experiments:
[1] = biological target: T1, Neuronal acetylcholine receptor; alpha4/beta2 (Homo sapiens) (UniProt P17787+P43681); test: Partial agonist activity at human alpha4beta2 nAChR expressed in Xenopus oocytes at 1 uM incubated for 8 secs followed by compound washout measured after 241 secs by two-electrode voltage clamp technique; format: cell-based
[2] = Displacement of [3H]epibatidine from calf adrenal alpha3beta4 nAChR after 90 mins by liquid scintillation counting analysis; design: species or system Bos taurus
[3] = biological target: T1, Neuronal acetylcholine receptor; alpha4/beta2 (Homo sapiens); test: Antagonist activity at human alpha4beta2 nAChR expressed in Xenopus oocytes assessed as inhibition of acetylcholine-induced effect at 1 uM incubated for 8 secs followed by compound washout measured after 241 secs by two-electrode voltage clamp technique; format: cell-based
[4] = biological target: Neuronal acetylcholine receptor subunit alpha-7 (Homo sapiens) (UniProt P36544); test: Antagonist activity at human alpha7 nAChR expressed in Xenopus oocytes assessed as inhibition of acetylcholine-induced effect at 1 uM incubated for 12 secs followed by compound washout measured after 181 secs by two-electrode voltage clamp technique; format: cell-based
Sequence of Neuronal acetylcholine receptor subunit alpha-7 (Homo sapiens) (P36544 whole entry): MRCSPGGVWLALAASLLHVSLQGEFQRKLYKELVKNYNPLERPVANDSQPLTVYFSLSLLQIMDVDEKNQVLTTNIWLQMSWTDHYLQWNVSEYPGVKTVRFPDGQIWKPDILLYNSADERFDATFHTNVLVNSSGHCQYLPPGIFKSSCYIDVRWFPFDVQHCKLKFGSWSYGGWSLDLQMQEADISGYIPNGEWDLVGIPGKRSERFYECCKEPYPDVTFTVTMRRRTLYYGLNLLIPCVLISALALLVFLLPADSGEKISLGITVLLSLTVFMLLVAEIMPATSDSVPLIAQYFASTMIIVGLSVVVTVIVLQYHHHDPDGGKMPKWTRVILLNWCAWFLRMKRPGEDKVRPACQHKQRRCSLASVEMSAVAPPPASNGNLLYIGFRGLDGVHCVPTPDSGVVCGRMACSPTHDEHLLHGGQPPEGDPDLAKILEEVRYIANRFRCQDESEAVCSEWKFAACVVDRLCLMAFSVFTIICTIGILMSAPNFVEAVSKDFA

[5] = biological target: T2, Nicotinic acetylcholine receptor alpha1/beta1/epsilon/delta (Mus musculus) (UniProt P04756+P09690+P02716+P20782); test: Antagonist activity at mouse muscle alpha1beta1epsilondelta nAChR expressed in Xenopus oocytes assessed as inhibition of acetylcholine-induced effect at 1 uM incubated for 8 secs followed by compound washout measured after 241 secs by two-electrode voltage clamp technique; format: cell-based
[6] = biological target: T3, Neuronal acetylcholine receptor; alpha3/beta4 (Homo sapiens) (UniProt P30926+P32297); test: Antagonist activity at human alpha3beta4 nAChR expressed in Xenopus oocytes at 1 uM incubated for 8 secs followed by compound washout measured after 241 secs by two-electrode voltage clamp technique; format: cell-based
[7] = biological target: T1, Neuronal acetylcholine receptor; alpha4/beta2 (Homo sapiens); test: Partial agonist activity at human alpha4beta2 nAChR expressed in Xenopus oocytes at 10 uM incubated for 8 secs followed by compound washout measured after 241 secs by two-electrode voltage clamp technique; format: cell-based
[8] = biological target: Neuronal acetylcholine receptor; alpha4/beta2 (Rattus norvegicus, UniProt P09483+P12390); test: Displacement of [3H]epibatidine from Sprague-Dawley rat brain alpha4beta2 nAChR after 90 mins by liquid scintillation counting analysis
Sequence of Neuronal acetylcholine receptor; alpha4/beta2 (P09483 whole entry): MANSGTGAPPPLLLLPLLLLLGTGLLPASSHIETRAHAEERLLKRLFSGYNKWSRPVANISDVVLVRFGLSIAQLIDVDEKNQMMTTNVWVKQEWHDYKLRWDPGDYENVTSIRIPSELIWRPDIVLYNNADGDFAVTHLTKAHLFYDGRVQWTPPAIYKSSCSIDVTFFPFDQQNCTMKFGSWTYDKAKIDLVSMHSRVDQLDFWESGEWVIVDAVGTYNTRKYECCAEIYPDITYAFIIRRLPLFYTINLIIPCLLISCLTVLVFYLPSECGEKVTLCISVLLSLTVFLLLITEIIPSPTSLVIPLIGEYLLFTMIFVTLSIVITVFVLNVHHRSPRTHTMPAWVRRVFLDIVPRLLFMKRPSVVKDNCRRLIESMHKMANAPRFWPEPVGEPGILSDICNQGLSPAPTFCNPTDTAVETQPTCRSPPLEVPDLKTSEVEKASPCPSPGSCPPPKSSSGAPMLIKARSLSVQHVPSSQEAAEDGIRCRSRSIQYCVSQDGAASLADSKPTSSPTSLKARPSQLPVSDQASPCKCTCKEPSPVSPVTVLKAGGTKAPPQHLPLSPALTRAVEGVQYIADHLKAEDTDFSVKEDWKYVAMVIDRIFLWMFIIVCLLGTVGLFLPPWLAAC
Sequence of Neuronal acetylcholine receptor; alpha4/beta2 (P12390 whole entry): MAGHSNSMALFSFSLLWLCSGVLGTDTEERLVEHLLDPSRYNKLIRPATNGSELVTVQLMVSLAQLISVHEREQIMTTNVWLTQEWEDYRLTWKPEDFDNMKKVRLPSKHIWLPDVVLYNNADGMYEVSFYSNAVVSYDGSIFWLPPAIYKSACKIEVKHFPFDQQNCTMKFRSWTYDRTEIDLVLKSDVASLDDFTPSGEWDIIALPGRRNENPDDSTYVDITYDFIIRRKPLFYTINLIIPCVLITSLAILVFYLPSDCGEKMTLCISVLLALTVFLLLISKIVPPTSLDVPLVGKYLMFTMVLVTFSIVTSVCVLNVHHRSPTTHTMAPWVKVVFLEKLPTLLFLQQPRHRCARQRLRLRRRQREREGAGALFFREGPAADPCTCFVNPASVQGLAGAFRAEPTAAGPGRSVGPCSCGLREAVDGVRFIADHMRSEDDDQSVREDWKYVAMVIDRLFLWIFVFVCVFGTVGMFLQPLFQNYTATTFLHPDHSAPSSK
In short: (§1)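 Radioligand competition binding gave Ki values, reported as mean ± SEM from 2–10 independent experiments.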

[9] = Displacement of [3H]epibatidine from Torpedo californica electroplax (alpha1)2beta1gammadelta nAChR after 90 mins by liquid scintillation counting analysis; design: species or system Tetronarce californica
[10] = biological target: T3, Neuronal acetylcholine receptor; alpha3/beta4 (Homo sapiens); test: Agonist activity at human alpha3beta4 nAChR expressed in Xenopus oocytes at 1 uM incubated for 8 secs followed by compound washout measured after 241 secs by two-electrode voltage clamp technique; format: cell-based
[11] = biological target: T3, Neuronal acetylcholine receptor; alpha3/beta4 (Homo sapiens); test: Agonist activity at human alpha3beta4 nAChR expressed in Xenopus oocytes at 10 uM incubated for 8 secs followed by compound washout measured after 241 secs by two-electrode voltage clamp technique; format: cell-based
[12] = biological target: T2, Nicotinic acetylcholine receptor alpha1/beta1/epsilon/delta (Mus musculus); test: Agonist activity at mouse muscle alpha1beta1epsilondelta nAChR expressed in Xenopus oocytes at 10 uM incubated for 8 secs followed by compound washout measured after 241 secs by two-electrode voltage clamp technique; format: cell-based
[13] = biological target: T2, Nicotinic acetylcholine receptor alpha1/beta1/epsilon/delta (Mus musculus); test: Agonist activity at mouse muscle alpha1beta1epsilondelta nAChR expressed in Xenopus oocytes at 1 uM incubated for 8 secs followed by compound washout measured after 241 secs by two-electrode voltage clamp technique; format: cell-based
[14] = biological target: Neuronal acetylcholine receptor subunit alpha-7 (Rattus norvegicus, UniProt Q05941); test: Displacement of [3H]methyllycaconitine from Sprague-Dawley rat brain alpha7 nAChR after 120 mins by liquid scintillation counting analysis; format: tissue-based; in short: as §1
Sequence of Neuronal acetylcholine receptor subunit alpha-7 (Q05941 whole entry): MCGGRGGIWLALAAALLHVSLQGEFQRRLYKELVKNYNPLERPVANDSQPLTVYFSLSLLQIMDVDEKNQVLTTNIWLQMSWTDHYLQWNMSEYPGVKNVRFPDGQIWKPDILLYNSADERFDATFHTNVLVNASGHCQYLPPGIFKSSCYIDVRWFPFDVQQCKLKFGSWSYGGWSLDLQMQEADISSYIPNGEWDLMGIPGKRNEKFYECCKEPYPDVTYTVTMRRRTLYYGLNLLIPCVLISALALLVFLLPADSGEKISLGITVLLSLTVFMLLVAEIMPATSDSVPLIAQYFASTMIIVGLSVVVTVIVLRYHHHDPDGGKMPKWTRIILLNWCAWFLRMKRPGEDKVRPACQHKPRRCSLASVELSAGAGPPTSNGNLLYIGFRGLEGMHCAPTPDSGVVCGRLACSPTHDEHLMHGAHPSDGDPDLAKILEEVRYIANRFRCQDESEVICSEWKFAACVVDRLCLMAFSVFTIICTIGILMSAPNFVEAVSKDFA

[15] = biological target: Neuronal acetylcholine receptor subunit alpha-7 (Homo sapiens) (UniProt P36544); test: Agonist activity at human alpha7 nAChR expressed in Xenopus oocytes at 1 uM incubated for 12 secs followed by compound washout measured after 181 secs by two-electrode voltage clamp technique; format: cell-based
[16] = biological target: Neuronal acetylcholine receptor subunit alpha-7 (Homo sapiens) (UniProt P36544); test: Agonist activity at human alpha7 nAChR expressed in Xenopus oocytes at 10 uM incubated for 12 secs followed by compound washout measured after 181 secs by two-electrode voltage clamp technique; format: cell-based

Row | Structure (SMILES) | Activity [1] | Ki [2] [µM] | antagonist activity (active/inactive) [3] | inhibition [4] | inhibition [5] | Activity [6] | Activity [7] | Ki [8] [µM] | Ki [9] [µM] | Activity [10] | Activity [11] | Activity [12] | Activity [13] | Ki [14] [µM] | Activity [15] | Activity [16]
1 | O=C(c1ccc(-c2ccncc2)cc1)N1C[C@@H]2CNC[C@@H](C2)C1 | Active | > 1 | Active | inactive | inactive | inactive | Active | 0.0071 | > 5 | inactive | inactive | inactive | inactive | > 1 | inactive | –
2 | O=C(Cc1ccncc1)N1C[C@@H]2CNC[C@@H](C2)C1 | Active | > 1 | – | inactive | inactive | inactive | Active | 0.0144 | > 5 | inactive | inactive | inactive | inactive | > 1 | inactive | –
3 | O=C(Cc1cccnc1)N1C[C@@H]2CNC[C@@H](C2)C1 | Active | > 1 | – | inactive | inactive | inactive | Active | 0.0112 | > 5 | inactive | inactive | inactive | inactive | > 1 | inactive | –
4 | COc1ccc(C#CC(=O)N2C[C@@H]3CNC[C@@H](C3)C2)cc1Cl | – | > 1 | Active | inactive | inactive | inactive | Active | 0.000991 | > 5 | – | inactive | inactive | – | > 1 | – | –
5 | O=C(c1ccc(-c2cccnc2)cc1)N1C[C@@H]2CNC[C@@H](C2)C1 | Active | > 1 | Active | inactive | inactive | inactive | Active | 0.025 | > 5 | inactive | inactive | inactive | inactive | > 1 | inactive | –
6 | O=C(Cc1ccc2c(c1)OCO2)N1C[C@@H]2CNC[C@@H](C2)C1 | Active | > 1 | – | inactive | inactive | inactive | Active | 0.0132 | > 5 | inactive | inactive | inactive | inactive | > 1 | inactive | –
7 | O=C([C@@H]1C[C@H]1c1ccccc1)N1C[C@@H]2CNC[C@@H](C2)C1 | – | – | Active | inactive | inactive | – | – | 0.0012 | – | – | Active | inactive | – | > 10 | – | Active

The remaining lines, values ahead:

Row | Activity [1] | Ki [2] [µM] | antagonist activity (active/inactive) [3] | inhibition [4] | inhibition [5] | Activity [6] | Activity [7] | Ki [8] [µM] | Ki [9] [µM] | Activity [10] | Activity [11] | Activity [12] | Activity [13] | Ki [14] [µM] | Activity [15] | Activity [16] | Structure (SMILES)
8 | – | > 1 | Active | inactive | Active | inactive | Active | 0.0021 | > 5 | – | inactive | inactive | – | > 1 | – | – | COc1ccc(C#CC(=O)N2C[C@@H]3CNC[C@@H](C3)C2)cc1OC
9 | – | > 1 | Active | inactive | inactive | inactive | Active | 0.0031 | > 5 | – | inactive | inactive | – | > 1 | – | – | O=C(C#Cc1ccc2c(c1)OCO2)N1C[C@@H]2CNC[C@@H](C2)C1
10 | Active | > 5 | Active | inactive | inactive | inactive | Active | 0.0229 | > 5 | inactive | inactive | inactive | inactive | > 5 | inactive | – | CS(=O)(=O)c1ccc(CC(=O)N2C[C@@H]3CNC[C@@H](C3)C2)cc1
11 | Active | > 5 | – | inactive | inactive | inactive | Active | 0.0551 | > 10 | inactive | inactive | inactive | inactive | > 5 | inactive | – | O=C(/C=C/c1ccccc1)N1C[C@@H]2CNC[C@@H](C2)C1
12 | Active | > 1 | – | inactive | inactive | inactive | Active | 0.0369 | > 5 | inactive | inactive | inactive | inactive | > 1 | inactive | – | O=C(/C=C/c1ccc2c(c1)OCO2)N1C[C@@H]2CNC[C@@H](C2)C1
13 | Active | > 1 | Active | inactive | inactive | inactive | Active | 0.0056 | > 5 | inactive | inactive | inactive | inactive | > 1 | inactive | – | O=C(c1ccc(-n2ccnc2)cc1)N1C[C@@H]2CNC[C@@H](C2)C1
